The list is not random: actives were taken first. Their share in the collection is about 4.6%.
CHO parental Ca – ATP-evoked calcium signal inhibitors, parental CHO, primary screen, counter-screen for OX1R antagonist project, cell-based, fluorescence, Fluo-8 calcium dye; parental CHO-K1, ATP-induced calcium, Fluo-8 fluorescence; inhibition, % at 5.6 µM; hit rate 0.63% among 330,000; AID 463079, 2010;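 active means inhibition above that plate's mean sample inhibition plus 3 SD, cut at about 26% in these data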;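 further: 0% = ATP-challenged DMSO wells and 100% = DMSO wells without ATP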
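Measured by: calcium-sensitive Fluo-8 fluorescence / Test system: CHO parental line / Controls: ATP-challenged DMSO wells low, unchallenged DMSO wells high / Measure: % inhibition / Compound: single nominal dose of 5.6 µM per compound / Replicates: single well per compound, no replicates / Reagent: ATP as calcium-mobilizing challenge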
TAAR1 antagonist – human TAAR1 antagonists, primary screen, Fluo-8 calcium fluorescence, CHO RD-HGA16 cells; Trace amine-associated receptor 1 (Homo sapiens), Q96RJ0; antagonist; inhibition, % at 3 µM; hit rate 1.5% among 360,000;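 active means inhibition above a per-plate cutoff, the mean inhibition of test compounds on that plate plus 3 SD, cut at about 49% in these data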;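 further: 0% = DMSO plus EC80 beta-PEA response and 100% = DMSO alone without agonist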
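System: CHO RD-HGA16 cells bearing hTAAR1. Reagent: EC80 β-phenethylamine stimulus. Schedule: seeding 17-24 h prior, 75-min 37 °C, 30-min RT dye loading. Signal: Fluo-8 intracellular calcium dye fluorescence, real-time kinetic reads. Read-out: % inhibition from peak post-agonist over basal fluorescence ratio. Benchmarks: vehicle wells and EC80 agonist wells. Replicates: n of 1.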
OX1R antag-1 – OX1R (HCRTR1) antagonists, primary screen, fluorescence, CHO/OX1R cells, Fluo-8 calcium, orexin A; Fluo-8 calcium fluorescence; inhibition, % at 5 µM; AID 434989, 2010; hit rate 0.43% among 330,000; Orexin/Hypocretin receptor type 1 (Homo sapiens), O43613;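 active means inhibition above its plate's threshold, mean inhibition of all tested compounds on the plate plus 3 SD, cut at about 37% in these data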;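 further: 0% = orexin A challenge wells and 100% = SB-334867-A antagonist wells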
GPR7 antag – GPR7 receptor antagonists, primary screen, cell-based, fluorescence, single concentration | Neuropeptides B/W receptor type 1 (Homo sapiens), P48145 | GPR7-expressing cells, fluorescence antagonist assay | inhibition, % at 4.4 µM | hit rate 1.1% among 290,000; in the data active means inhibition above about 16%, passing the limit was not always enough;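 further: cells stimulated with the agonist NPW; 0% = agonist with vehicle and 100% = vehicle without agonist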
Target sequence (P48145 whole entry, looked up): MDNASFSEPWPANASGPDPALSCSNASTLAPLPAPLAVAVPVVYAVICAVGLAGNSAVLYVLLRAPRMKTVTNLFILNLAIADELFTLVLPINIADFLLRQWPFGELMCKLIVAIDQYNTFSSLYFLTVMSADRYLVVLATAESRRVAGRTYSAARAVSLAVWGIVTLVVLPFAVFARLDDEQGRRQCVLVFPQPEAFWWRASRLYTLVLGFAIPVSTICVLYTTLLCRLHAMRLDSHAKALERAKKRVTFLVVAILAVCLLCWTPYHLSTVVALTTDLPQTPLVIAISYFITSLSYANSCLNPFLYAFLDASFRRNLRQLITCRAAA
OX1R antag-2 – antagonists of human orexin 1 receptor (OX1R); Orexin/Hypocretin receptor type 1 (Homo sapiens), O43613; OX1R-expressing cells, FRET antagonist read-out; inhibition, % at 6.6 µM; hit rate 1.8% among 330,000; AID 485270, 2010; in the data active means inhibition mostly above about 38%, no sharp cut-off; inactive means mostly below about 40%;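 further: 0% = agonist challenge alone and 100% = reference antagonist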
TAAR1 agonist – human TAAR1 agonists, primary screen, Fluo-8 calcium fluorescence, CHO RD-HGA16 cells | hit rate 0.99% among 360,000 | vehicle wells 0%, saturating PEA agonist 100% | activation, % at 3 µM | Trace amine-associated receptor 1 (Homo sapiens), Q96RJ0;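 active means activation above the mean activation of all test compounds in the run plus 3 SD, cut at about 38% in these data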
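Assay system – CHO-derived RD-HGA16 cells with stable Gα16 and human TAAR1 · Compound dosing – one-point dosing at 3 µM (nominal) · Incubation – 17-24 h seeding, 75 min 37 °C dye, 30 min RT · Measured by – kinetic Fluo-8 calcium fluorescence · Control set – DMSO vehicle as 0%, PEA at EC100 as 100% · Repeats – single well for each compound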
Numbers without * were called inactive; . = not tested or not shown.

SMILES	CHO parental Ca	TAAR1 antagonist	OX1R antag-1	GPR7 antag	OX1R antag-2	TAAR1 agonist
COc1ccccc1Cc1c(-c2ccc(OC)c(OC)c2)nc2ccc(C)cn12	.	-25.3	.	.	.	-0.9
C(=N\NC1=Nc2cccc3cccc1c23)/c1cccnc1	-10.3	25.3	10.6	-2.7	72.4*	7.2
O=C(NCc1ccco1)c1ccc(Cl)c(S(=O)(=O)Nc2ccccc2)c1	-20.1	1.8	-29.3	-8.6	28.4	5.8
COC(=O)c1c(-c2ccc(N(C)C)cc2)oc2c1C(OC)CCC2 (stereo unspecified)	.	-5.5	.	.	.	-1.7
O=C(c1ccccc1)C1CCN(C(=O)c2cccs2)CC1	-4.4	-22.1	-6.2	14.0	10.9	2.9
CCOc1ccccc1N1CCN(C2=C(NS(=O)(=O)c3cccs3)C(=O)c3ccccc3C2=O)CC1	-34.9	23.2	-41.9	-7.6	23.7	3.9
CCOC(=O)[C@]12CCCC=C1N(Cc1ccccc1)C(=O)[C@H](CC(=O)NCC13CC4CC(CC(C4)C1)C3)C2	.	-30.9	.	.	.	1.7
Cc1ccc(OCCN2CCN(c3ncnc4sc(C)c(C)c34)CC2)cc1	4.4	14.4	-5.1	8.1	43.8*	3.5
COc1ccc(S(=O)(=O)Cc2ccc(C(=O)N3CCN(c4cccc(C)c4C)CC3)o2)cc1	48.5*	33.2	7.5	-0.8	11.3	-0.5
CCn1c2ccccc2c2cc(NC(=O)c3ccc(=O)oc3)ccc21	-17.9	-16.8	-21.6	-7.5	12.1	6.5
CSc1ccc(S(=O)(=O)NCC(=O)OC2CCOC2=O)cc1[N+](=O)[O-] (stereo unspecified)	2.8	-25.6	-12.8	.	65.5*	1.1
O=C(Nc1cccnc1)Nc1ccc(F)c(Cl)c1	-1.9	5.6	12.0	-0.7	7.4	51.2*
COc1ccc(NC(C)=O)cc1S(=O)(=O)Nc1ccc(S(=O)(=O)N2CCCCC2)cc1	0.9	-7.6	-11.8	.	6.4	1.8
COc1cc(-c2c(C#N)c(N)nc3c2CCCC3)ccc1O	-17.9	-5.1	-28.7	-5.6	0.9	6.6
CCc1nc2c(OCc3ccc(F)c(F)c3)cccn2c1N(C)C(=O)C1CC1	.	-19.9	.	.	.	2.4
CC(C)C[C@H]1COc2c(Cl)cccc2S(=O)(=O)N1Cc1cccc(Cl)c1	.	-13.9	.	.	.	2.4
Cc1cccc(C(O)c2ncc(-c3ccc(C(F)(F)F)cc3)[nH]2)c1C (stereo unspecified)	.	-25.9	.	.	.	-1.2
O=C(COC(=O)Cn1cnc2ccccc2c1=O)Nc1ccc(Cl)c(C(F)(F)F)c1	-19.1	8.4	-23.5	-4.3	-0.3	26.8
CCOC(=O)C1=CCN(S(=O)(=O)c2ccc(Br)cc2)C1c1cccc(C)c1 (stereo unspecified)	.	34.8	.	.	.	2.3
Cc1ccc(N(CCCCN2C(=O)c3ccccc3C2=O)C(=O)c2cccs2)cc1	-17.0	49.0*	-23.5	-10.3	9.5	8.2
CCOc1ccc(C(=O)Nc2ccc(N3CCN(C)CC3)cc2)cc1	-3.1	-4.8	-7.2	-7.0	0.9	13.1
CC(C(=O)NC(C)(C)C)n1c(C(c2ccccc2)c2ccccc2)nc2ccccc21 (stereo unspecified)	.	-12.1	.	.	.	-0.9
C/C(=N\NC(=O)c1nnn(-c2nonc2N)c1CN(C)c1ccccc1)c1ccccc1O	4.5	15.7	22.8	-11.0	55.0*	-0.3
CN1CCN(C2Cc3ccc(F)cc3Sc3cc(F)c(Cl)cc32)CC1 (stereo unspecified)	6.8	6.6	9.8	.	7.4	15.1
COc1ccc(NC(=O)CSc2nncn2C)c([N+](=O)[O-])c1	-8.6	-3.3	2.9	-3.0	38.4*	1.8
O=C(CN1C2CCCC1CC(NC(=O)c1ccco1)C2)Nc1ccccc1C(F)(F)F (stereo unspecified)	-3.7	5.0	-2.7	-2.5	50.7*	3.6
CN(C)CCCN(C(=O)c1ccc(C(=O)c2ccccc2)cc1)c1nc2ccc(F)cc2s1	0.2	11.3	-4.7	11.5	10.2	34.3
O=C(NNC(=O)c1cnccn1)c1cccc([N+](=O)[O-])c1	-4.2	1.4	4.2	-15.9	43.6*	1.9
COc1cc2c(cc1OC)CN(C(=S)Nc1ccc(OC(F)F)cc1)CC2	45.1*	22.6	4.0	-3.1	21.8	1.3

High-throughput results from PubChem.
